This passage reports Activity results from ChEMBL document CHEMBL1139401, “5-(4-Chlorophenyl)-5,6-dihydro-1,3-oxazepin-7(4H)-one derivatives as lipophilic cyclic analogues of baclofen: design, synthesis, and neuropharmacological evaluation” (2008).

Structures are written as SMILES.

The first test relates to Mus musculus. Kind of test: Neuropharmacological effect in albino mouse assessed as endurance time at 3 mg/kg, ip after 45 mins by rotarod test. The format is functional. The settings on record: route intraperitoneal. An outline of the steps: (§1)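 For the rotarod, the cylinder was 6 cm diameter, 30 cm high and turned at 12 rpm. Male albino mice were trained the day before to stay on for 300 s, and those not reaching this were excluded. Endurance time (max 300 s) was measured 30, 45, 60 and 90 min after ip drug in DMSO or vehicle. Five mice per group; mean ± SEM.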
With `CCCCCCCCCCCC1=NCC(c2ccc(Cl)cc2)CC(=O)O1` (centres undefined), the Activity turned out to be 188 s.

For `NCC(CC(=O)O)c1ccc(Cl)cc1` (centres undefined) [BACLOFEN], the Activity amounted to 225 s.

A further test has as its system Mus musculus. Kind of test: Neuropharmacological effect in albino mouse assessed as endurance time at 3 mg/kg, ip after 60 mins by rotarod test. The settings on record: route intraperitoneal. In kind it is functional. An outline of the steps:
as §1
As to `CCCCCCCCCCCC1=NCC(c2ccc(Cl)cc2)CC(=O)O1` (centres undefined), the Activity is on record as 178 s.

For the compound `NCC(CC(=O)O)c1ccc(Cl)cc1` (centres undefined) [BACLOFEN], the Activity is listed as 234 s.

The subject of the next test is Mus musculus. Kind of test: Neuropharmacological effect in albino mouse assessed as endurance time at 3 mg/kg, ip after 90 mins by rotarod test. In kind it is functional. The conditions noted are these: route intraperitoneal. The method, boiled down: as §1
For the compound `CCCCCCCCCCCC1=NCC(c2ccc(Cl)cc2)CC(=O)O1` (centres undefined), the Activity came out at 145 s.

On to `NCC(CC(=O)O)c1ccc(Cl)cc1` (centres undefined) [BACLOFEN], for which the Activity came to 254 s.

A further test concerns Mus musculus. Kind of test: Muscle relaxant activity in albino mouse at 3 mg/kg, ip after 30 mins by traction test. The format is functional. Also noted: scale not given: the % may be the effect or the level left. The conditions noted are these: route intraperitoneal. The method, boiled down: (§2)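 Traction test in male albino mice (20–25 g), five per group, given drug ip in DMSO. Success required touching the wire with at least one hind paw within 5 s; otherwise scored as failure. Mice were tested 30, 45, 60 and 90 min after dosing, immediately before the rotarod. Results are % successful, mean ± SEM.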
Turning to `CCCCCCCCCCCC1=NCC(c2ccc(Cl)cc2)CC(=O)O1` (centres undefined), the Activity is 45%.

With `NCC(CC(=O)O)c1ccc(Cl)cc1` (centres undefined) [BACLOFEN], the Activity was found to be 50%.

In the next test the test system is Mus musculus. Kind of test: Muscle relaxant activity in albino mouse at 3 mg/kg, ip after 45 mins by traction test. In kind it is functional. Also noted: scale not given: the % may be the effect or the level left. The settings on record: route intraperitoneal. The method, boiled down:
as §2
`CCCCCCCCCCCC1=NCC(c2ccc(Cl)cc2)CC(=O)O1` (centres undefined) displayed an Activity of 43%.

As to `NCC(CC(=O)O)c1ccc(Cl)cc1` (centres undefined) [BACLOFEN], the Activity amounted to 52%.

The test system of a further test is Mus musculus. Kind of test: Muscle relaxant activity in albino mouse at 3 mg/kg, ip after 60 mins by traction test. In kind it is functional. Details: scale not given: the % may be the effect or the level left. The conditions noted are these: route intraperitoneal. The method, boiled down: as §2
For the compound `CCCCCCCCCCCC1=NCC(c2ccc(Cl)cc2)CC(=O)O1` (centres undefined), the Activity was determined as 40%.

`NCC(CC(=O)O)c1ccc(Cl)cc1` (centres undefined) [BACLOFEN] registered an Activity of 53%.

The next test concerns Mus musculus. Kind of test: Muscle relaxant activity in albino mouse at 3 mg/kg, ip after 90 mins by traction test. In kind it is functional. Details: scale not given: the % may be the effect or the level left. The conditions noted are these: route intraperitoneal. An outline of the steps: as §2
`CCCCCCCCCCCC1=NCC(c2ccc(Cl)cc2)CC(=O)O1` (centres undefined) displayed an Activity of 40%.

As for `NCC(CC(=O)O)c1ccc(Cl)cc1` (centres undefined) [BACLOFEN], the Activity was determined as 53%.

Another test has as its system Mus musculus. Kind of test: Analgesic activity in albino mouse assessed as retention latency at 3 mg/kg, ip after 30 mins by hot plate test. The format is functional. The settings on record: route intraperitoneal. An outline of the steps:
(§3)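 Male albino mice (20–25 g), five per group, given drug in DMSO ip; vehicle controls got DMSO alone. Mice were placed in a glass cylinder on a 54 °C metal plate. Latency to hind-paw lick or jump was recorded, with a 30 s cut-off. Testing was 30, 45, 60 and 90 min post-injection. Values are mean ± SEM.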
Turning to `CCCCCCCCCCCC1=NCC(c2ccc(Cl)cc2)CC(=O)O1` (centres undefined), the Activity was 7.82 s.

Take `NCC(CC(=O)O)c1ccc(Cl)cc1` (centres undefined) [BACLOFEN]: the Activity worked out at 13.42 s.

Another test concerns Mus musculus. Kind of test: Analgesic activity in albino mouse assessed as retention latency at 3 mg/kg, ip after 45 mins by hot plate test. In kind it is functional. The conditions noted are these: route intraperitoneal. An outline of the steps:
as §3
As for `CCCCCCCCCCCC1=NCC(c2ccc(Cl)cc2)CC(=O)O1` (centres undefined), the Activity was 13.21 s.

`NCC(CC(=O)O)c1ccc(Cl)cc1` (centres undefined) [BACLOFEN]: the Activity is recorded as 15.35 s.

The next test has as its system Mus musculus. Kind of test: Analgesic activity in albino mouse assessed as retention latency at 3 mg/kg, ip after 60 mins by hot plate test. The format is functional. The settings on record: route intraperitoneal. The method, boiled down: as §3
Regarding `CCCCCCCCCCCC1=NCC(c2ccc(Cl)cc2)CC(=O)O1` (centres undefined), the Activity turned out to be 18.56 s.

On to `NCC(CC(=O)O)c1ccc(Cl)cc1` (centres undefined) [BACLOFEN], for which the Activity stood at 14.36 s.

The subject of a further test is Mus musculus. Kind of test: Analgesic activity in albino mouse assessed as retention latency at 3 mg/kg, ip after 90 mins by hot plate test. The format is functional. The settings on record: route intraperitoneal. The method, boiled down:
as §3
For the compound `CCCCCCCCCCCC1=NCC(c2ccc(Cl)cc2)CC(=O)O1` (centres undefined), the Activity is listed as 24.43 s.

With `NCC(CC(=O)O)c1ccc(Cl)cc1` (centres undefined) [BACLOFEN], the Activity amounted to 14.22 s.

The test system of the next test is Mus musculus. Kind of test: Neuropharmacological effect in albino mouse assessed as onset of loss of righting reflex at 3 mg/kg, ip. The format is functional. The conditions noted are these: route intraperitoneal. The method, boiled down: (§4)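 Male albino mice (20–25 g), five per group, injected ip (drug in DMSO). Loss of righting reflex was inability to right within 30 s, after which mice were laid supine in a 90° trough. Return was righting twice within 1 min. Onset was recorded, and duration was the time from loss to return. Values are mean ± SEM.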
On to `CCCCCCCCCCCC1=NCC(c2ccc(Cl)cc2)CC(=O)O1` (centres undefined), for which the Activity is 38.23 min.

Turning to `NCC(CC(=O)O)c1ccc(Cl)cc1` (centres undefined) [BACLOFEN], the Activity is given as 20.24 min.

The next test concerns Mus musculus. Kind of test: Neuropharmacological effect in albino mouse assessed as duration of loss of righting reflex at 3 mg/kg, ip. In kind it is functional. The settings on record: route intraperitoneal. An outline of the steps:
as §4
Turning to `CCCCCCCCCCCC1=NCC(c2ccc(Cl)cc2)CC(=O)O1` (centres undefined), the Activity worked out at 60.25 min.

Consider `NCC(CC(=O)O)c1ccc(Cl)cc1` (centres undefined) [BACLOFEN], for which the Activity amounted to 35.23 min.

In a further test the test system is Mus musculus. Kind of test: Neuropharmacological effect in albino mouse assessed as spontaneous locomotor activity at 3 mg/kg, ip after 30 mins. The settings on record: route intraperitoneal. The format is functional. The method, boiled down: (§5)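 Male albino mice (20–25 g), five per group, got ip drug in DMSO or DMSO vehicle and went back to their home cages. After 30, 45, 60 or 90 min each was placed alone in a Plexiglas box and spontaneous locomotor activity was recorded. Tests were run in the morning. Values are mean ± SEM.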
In the case of `CCCCCCCCCCCC1=NCC(c2ccc(Cl)cc2)CC(=O)O1` (centres undefined), the Activity is given as 20.12 m.

For the compound `NCC(CC(=O)O)c1ccc(Cl)cc1` (centres undefined) [BACLOFEN], the Activity amounted to 30.21 m.

In another test the test system is Mus musculus. Kind of test: Neuropharmacological effect in albino mouse assessed as spontaneous locomotor activity at 3 mg/kg, ip after 45 mins. The format is functional. The settings on record: route intraperitoneal. The method, boiled down:
as §5
In the case of `CCCCCCCCCCCC1=NCC(c2ccc(Cl)cc2)CC(=O)O1` (centres undefined), the Activity was 16.21 m.

For the compound `NCC(CC(=O)O)c1ccc(Cl)cc1` (centres undefined) [BACLOFEN], the Activity amounted to 28.48 m.

The test system of a further test is Mus musculus. Kind of test: Neuropharmacological effect in albino mouse assessed as spontaneous locomotor activity at 3 mg/kg, ip after 60 mins. In kind it is functional. The conditions noted are these: route intraperitoneal. An outline of the steps:
as §5
Turning to `CCCCCCCCCCCC1=NCC(c2ccc(Cl)cc2)CC(=O)O1` (centres undefined), the Activity was determined as 14.11 m.

On to `NCC(CC(=O)O)c1ccc(Cl)cc1` (centres undefined) [BACLOFEN], for which the Activity is listed as 30.76 m.

The test system of another test is Mus musculus. Kind of test: Neuropharmacological effect in albino mouse assessed as spontaneous locomotor activity at 3 mg/kg, ip after 90 mins. In kind it is functional. The settings on record: route intraperitoneal. The method, boiled down:
as §5
`CCCCCCCCCCCC1=NCC(c2ccc(Cl)cc2)CC(=O)O1` (centres undefined): the Activity is recorded as 15.66 m.

Regarding `NCC(CC(=O)O)c1ccc(Cl)cc1` (centres undefined) [BACLOFEN], the Activity came to 35.64 m.

A further test concerns Mus musculus. Kind of test: Neuropharmacological effect in albino mouse assessed as endurance time at 3 mg/kg, ip after 30 mins by rotarod test. The settings on record: route intraperitoneal. In kind it is functional. The method, boiled down: as §1
With `CCCCCCCCCCCC1=NCC(c2ccc(Cl)cc2)CC(=O)O1` (centres undefined), the Activity is 232 s.

For the compound `NCC(CC(=O)O)c1ccc(Cl)cc1` (centres undefined) [BACLOFEN], the Activity is given as 214 s.

In a further test the test system is Mus musculus. Kind of test: Decrease in cognitive impairment in albino mouse assessed as retention latency at 3 mg/kg, ip after 30 mins by passive avoidance reflex test. The format is functional. The conditions noted are these: route intraperitoneal. The method, boiled down:
(§6)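 Passive avoidance in male albino mice (20–25 g), five per group, housed singly from the day before training. Drug in DMSO was given ip 30, 45, 60 or 90 min before the training trial. Mice were put in the light side of a two-compartment apparatus and the door to the dark side was opened. The retention test next day used the shock generator off. Latency reported as mean ± SEM.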
Regarding `CCCCCCCCCCCC1=NCC(c2ccc(Cl)cc2)CC(=O)O1` (centres undefined), the Activity was determined as 152.34 s.

For the compound `NCC(CC(=O)O)c1ccc(Cl)cc1` (centres undefined) [BACLOFEN], the Activity is on record as 125.34 s.

The subject of a further test is Mus musculus. Kind of test: Decrease in cognitive impairment in albino mouse assessed as retention latency at 3 mg/kg, ip after 45 mins by passive avoidance reflex test. The format is functional. The settings on record: route intraperitoneal. An outline of the steps:
as §6
Turning to `CCCCCCCCCCCC1=NCC(c2ccc(Cl)cc2)CC(=O)O1` (centres undefined), the Activity is on record as 114.73 s.

On to `NCC(CC(=O)O)c1ccc(Cl)cc1` (centres undefined) [BACLOFEN], for which the Activity turned out to be 121.46 s.

For another test, the system named is Mus musculus. Kind of test: Decrease in cognitive impairment in albino mouse assessed as retention latency at 3 mg/kg, ip after 60 mins by passive avoidance reflex test. In kind it is functional. The settings on record: route intraperitoneal. An outline of the steps: as §6
For the compound `CCCCCCCCCCCC1=NCC(c2ccc(Cl)cc2)CC(=O)O1` (centres undefined), the Activity was 88.14 s.

Regarding `NCC(CC(=O)O)c1ccc(Cl)cc1` (centres undefined) [BACLOFEN], the Activity came out at 121.44 s.

The test system of the next test is Mus musculus. Kind of test: Decrease in cognitive impairment in albino mouse assessed as retention latency at 3 mg/kg, ip after 90 mins by passive avoidance reflex test. The conditions noted are these: route intraperitoneal. The format is functional. The method, boiled down: as §6
For the compound `CCCCCCCCCCCC1=NCC(c2ccc(Cl)cc2)CC(=O)O1` (centres undefined), the Activity was found to be 72.45 s.

Regarding `NCC(CC(=O)O)c1ccc(Cl)cc1` (centres undefined) [BACLOFEN], the Activity was 128.56 s.
